Converted amounts (≈) assume the structure as drawn. The source made the active and inactive calls. No cut-off for these calls is given here.
Columns and labels:
[1] = test system: Mammalian orthoreovirus 1; experiment: Antiviral activity against Reovirus 1 3651 ATCC VR-214 infected in golden hamster BHK21 cells assessed as protection against virus-induced cytopathic effect after 3 to 4 days by MTT assay; assay type: functional, organism-based; conditions: Mammalian orthoreovirus 1, 3651 ATCC VR-214, BHK-21
Procedure, shortened: (§1)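 Cytopathic-effect protection assay. MDBK (BVDV) or BHK (Reo-1) cells are infected in the presence of serial compound dilutions. After 3 or 4 days at 37 °C, viability is read by MTT. EC50 is the concentration giving 50% protection from virus-induced cytopathogenicity, derived by linear regression.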

[2] = test system: Bovine viral diarrhea virus 1; experiment: Antiviral activity against BVDV NADL ATCC VR-534 infected in MDBK cells assessed as protection against virus-induced cytopathic effect after 3 to 4 days by MTT assay; assay type: functional, organism-based, Bovine viral diarrhea virus 1-NADL; conditions: Bovine viral diarrhea virus isolates and strains, ATCC VR-534, MDBK; procedure, shortened: as §1
Human orthopneumovirus = experiment: Antiviral activity against Human respiratory syncytial virus A2 ATCC VR 1540 infected in African green monkey Vero 76 cells after 5 days by plaque reduction assay; assay type: functional, organism-based; conditions: ATCC VR 1540, Vero 76, 120 h
Procedure, shortened: (§2)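 Plaque reduction in Vero-76 monolayers, with cytotoxicity measured in parallel on the same plate. EC50 is the concentration reducing plaque number by 50%, derived by linear regression. CC50 is the concentration reducing viability of mock-infected Vero-76 cells by 50%, by MTT. Selectivity index is CC50/EC50.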

[3] = test system: Vesicular stomatitis Indiana virus; experiment: Antiviral activity against Vesicular stomatitis virus Indiana ATCC VR 1540 infected in African green monkey Vero 76 cells after 3 days by plaque reduction assay; assay type: functional, organism-based; conditions: ATCC VR 1540, Vero 76, 72 h
Human alphaherpesvirus 1 = experiment: Antiviral activity against HSV1 KOS ATCC VR 1493 infected in African green monkey Vero 76 cells after 3 days by plaque reduction assay; assay type: functional, organism-based; conditions: Human alphaherpesvirus 1, KOS ATCC VR1493, Vero 76, 72 h; procedure, shortened: as §2
[4] = Cytotoxicity against human MT4 cells assessed as reduction in cell viability after 48 to 96 hrs by MTT assay; assay type: cell-based
Procedure, shortened: (§3)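 Cells are grown in medium with serum: MT-4 at 4×10^5 cells/ml in RPMI-1640 with 10% FBS; MDBK at 6×10^5 in MEM-E with 10% horse serum; BHK at 1×10^6 in MEM-E with 10% FBS; Vero-76 at 4×10^5 in D-MEM with 10% FBS. Serial dilutions are added at 37 °C, 5% CO2, and viability is read by MTT after 48–96 h. CC50 comes from linear regression. For MDBK, selectivity index is CC50/BVDV EC50.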

Coxsackievirus B5 [5] = experiment: Antiviral activity against Coxsackievirus B5 Ohio-1 ATCC VR 29 infected in African green monkey Vero 76 cells after 3 days by plaque reduction assay; assay type: functional, organism-based; conditions: Enterovirus B, Ohio-1 ATCC VR 29, Vero 76, 72 h; procedure, shortened: as §2
[6] = test system: Human immunodeficiency virus 1; experiment: Antiviral activity against HIV1 3B infected in human MT4 cells assessed as protection against virus-induced cytopathic effect after 3 to 4 days by MTT assay; assay type: functional, organism-based; conditions: Human immunodeficiency virus 1, 3B
Procedure, shortened: (§4)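 MT-4 cells in exponential growth are acutely infected with HIV-1 at m.o.i. 0.01 and exposed to serial compound dilutions. Viability is read by MTT after 3–4 days at 37 °C. EC50 is the concentration giving 50% protection from virus-induced cytopathogenicity, and CC50 is taken from mock-infected MT-4 cells. Both are fitted by linear regression, and the selectivity index is CC50/EC50.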

[7] = Cytotoxicity against MDBK cells assessed as reduction in cell viability after 48 to 96 hrs by MTT assay; assay type: cell-based, Bos taurus; conditions: cattle; procedure, shortened: as §3
[8] = Cytotoxicity against golden hamster BHK21 cells assessed as reduction in cell viability after 48 to 96 hrs by MTT assay; assay type: cell-based, Mesocricetus auratus, BHK-21; procedure, shortened: as §3
[9] = test system: Human poliovirus 1 strain Sabin; experiment: Antiviral activity against Poliovirus 1 Sabin ATCC VR 1562 infected in African green monkey Vero 76 cells after 2 days by plaque reduction assay; assay type: functional, organism-based; conditions: Enterovirus C, ATCC VR 1562, Vero 76, 48 h
[10] = Selectivity index, ratio of CC50 for African green monkey Vero 76 cells to EC50 for Coxsackievirus B5 Ohio-1 ATCC VR-29; assay type: toxicity; conditions: read-out: Ratio CC50/EC50; procedure, shortened: as §2
Vaccinia virus = experiment: Antiviral activity against Vaccinia virus Lister ATCC VR 1549 infected in African green monkey Vero 76 cells after 3 days by plaque reduction assay; assay type: functional, organism-based; conditions: Orthopoxvirus vaccinia, ATCC VR 1549, Vero 76, 72 h
Yellow fever virus = experiment: Antiviral activity against Yellow fever virus 17D infected in golden hamster BHK21 cells assessed as protection against virus-induced cytopathic effect after 3 to 4 days by MTT assay; assay type: functional, organism-based; conditions: BHK-21
[11] = Cytotoxicity against African green monkey Vero 76 cells assessed as reduction in cell viability after 48 to 96 hrs by MTT assay; assay type: cell-based; conditions: chlorocebus sabaeus; procedure, shortened: as §3
Coxsackievirus B5 [12] = experiment: Antiviral activity against Coxsackievirus B5 Ohio-1 ATCC VR 29 infected in African green monkey Vero 76 cells assessed as reduction in viral titre at 1 uM treated simultaneously with viral infection and subsequent compound washout after 2 hrs by plaque assay; assay type: functional, organism-based
Procedure, shortened: (§5)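 Time of addition. Confluent Vero-76 monolayers are infected with CV-B5 at m.o.i. 0.3. Compound at 1 μM is given at −2 to 0 h then removed, at 0 h then removed or kept, or at 2, 4, 6, 8 or 12 h post infection. After 3 days, monolayers are collected and titred by plaque assay, in two independent experiments each done in duplicate.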

Coxsackievirus B5 [13] = experiment: Antiviral activity against Coxsackievirus B5 Ohio-1 ATCC VR 29 infected in African green monkey Vero 76 cells assessed as reduction in viral infectivity at 4 to 20 uM after 1 hr by plaque assay; assay type: functional, organism-based
Procedure, shortened: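 Virucidal test. A CV-B5 suspension (5×10^5 PFU/ml) is incubated with 4 or 20 μM compound, or without, for 1 h at 37 °C. Residual infectivity is then measured by plaque assay on Vero-76 cells.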

Coxsackievirus B5 [14] = experiment: Antiviral activity against Coxsackievirus B5 Ohio-1 ATCC VR 29 infected in African green monkey Vero 76 cells assessed as reduction in viral yield after 72 hrs by plaque reduction assay; assay type: functional, organism-based
Coxsackievirus B5 [15] = experiment: Antiviral activity against Coxsackievirus B5 Ohio-1 ATCC VR 29 infected in African green monkey Vero 76 cells assessed as reduction in viral titre incubated for 60 mins at 4 degC measured after 24 hrs by plaque assay; assay type: functional, organism-based
Procedure, shortened: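 Adsorption assay. Vero-76 cells are infected with CV-B5 (m.o.i. 0.1) with or without compound for 60 min at 4 °C. Unbound virus is removed, cells are washed twice with PBS and overlaid with MEM containing 1% methylcellulose. Plaques are counted after 24 h at 37 °C.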

Coxsackievirus B5 [16] = experiment: Antiviral activity against Coxsackievirus B5 Ohio-1 ATCC VR 29 infected in African green monkey Vero 76 cells assessed as reduction in viral replication at 1 uM measured up to 2 hrs post infection by plaque assay; assay type: functional, organism-based; procedure, shortened: as §5
Coxsackievirus B5 [17] = experiment: Antiviral activity against Coxsackievirus B5 Ohio-1 ATCC VR 29 infected in African green monkey Vero 76 cells assessed as reduction in viral titre at 1 uM preincubated for 2 hrs followed by viral infection and subsequent compound washout at 2 hrs post infection by plaque assay; assay type: functional, organism-based; procedure, shortened: as §5
Coxsackievirus B5 [18] = experiment: Antiviral activity against Coxsackievirus B5 Ohio-1 ATCC VR 29 infected in African green monkey Vero 76 cells assessed as reduction in viral titre at 1 uM treated simultaneously with viral infection by plaque assay; assay type: functional, organism-based; procedure, shortened: as §5
Coxsackievirus B5 [19] = experiment: Antiviral activity against Coxsackievirus B5 Ohio-1 ATCC VR 29 infected in African green monkey Vero 76 cells assessed as reduction in viral replication at 1 uM measured at 4 to 12 hrs post infection by plaque assay; assay type: functional, organism-based; procedure, shortened: as §5
[20] = test system: Human immunodeficiency virus 1; experiment: Antiviral activity against HIV1 3B infected in human MT4 cells assessed as inhibition of viral replication by MTT assay; assay type: functional, organism-based; conditions: Human immunodeficiency virus 1, 3B; procedure, shortened: as §4
[21] = Selectivity index, ratio of CC50 for human MT4 cells to EC50 for HIV1 3B; assay type: toxicity; conditions: read-out: Ratio CC50/EC50; procedure, shortened: as §4
[22] = Selectivity index, ratio of CC50 for MDBK cells to EC50 for BVDV NADL ATCC VR-534; assay type: toxicity; conditions: cattle, read-out: Ratio CC50/EC50; procedure, shortened: as §3

Compound	EC50 [1]	EC50 [2]	EC50 (Human orthopneumovirus)	EC50 [3]	EC50 (Human alphaherpesvirus 1)	CC50 [4]	EC50 (Coxsackievirus B5 [5])	EC50 [6]	CC50 [7]	CC50 [8]	EC50 [9]	selectivity ratio [10]	EC50 (Vaccinia virus)	EC50 (Yellow fever virus)	CC50 [11]	also measured
COc1nc2ccc(CSc3ccc(C(=O)O)cn3)cc2nc1OC	> 100 µM	> 100 µM	> 90 µM	> 90 µM	> 90 µM	> 100 µM	3.8 µM	> 100 µM	> 100 µM	> 100 µM	> 90 µM	23	> 90 µM	> 100 µM	90 µM	–
CCOC(=O)c1ccc(SCc2ccc3nc(OC)c(OC)nc3c2)cc1	> 100 µM	> 100 µM	> 100 µM	> 100 µM	> 100 µM	> 100 µM	0.09 µM	> 100 µM	> 100 µM	> 100 µM	> 100 µM	> 1110	> 100 µM	> 100 µM	> 100 µM	Activity (Coxsackievirus B5 [12]): inactive; Activity (Coxsackievirus B5 [13]): inactive; Activity (Coxsackievirus B5 [14]): Dose-dependent effect; Activity (Coxsackievirus B5 [15]): inactive; Activity (Coxsackievirus B5 [16]): Active; Activity (Coxsackievirus B5 [17]): inactive; Activity (Coxsackievirus B5 [18]): Active; Activity (Coxsackievirus B5 [19]): inactive
CCOC(=O)c1ccc(SCc2ccc3nc(OC)c(OC)nc3c2)nc1	> 100 µM	> 100 µM	> 100 µM	> 100 µM	> 100 µM	> 100 µM	0.3 µM	> 100 µM	> 100 µM	> 100 µM	> 100 µM	> 333	> 100 µM	> 100 µM	> 100 µM	–
COc1nc2ccc(CSc3ccc(C(=O)O)cc3)cc2nc1OC	> 65 µM	> 100 µM	> 65 µM	> 65 µM	> 65 µM	68 µM	0.06 µM	> 68 µM	> 100 µM	65 µM	> 65 µM	1080	> 65 µM	> 65 µM	65 µM	–
C=CCCCOc1cnc2cc(C)c(C)cc2n1	–	–	–	–	–	–	–	–	–	–	–	–	–	–	–	IC50 [20]: 0.22 µg/mL (≈ 0.908 µM)
Cc1cc(CCCOc2c(C)cc(-c3noc(C(F)(F)F)n3)cc2C)on1 [PLECONARIL]	–	–	–	–	–	–	0.005 µM	–	–	–	–	–	–	–	> 100 µM	–
COc1nc2ccc(CSc3ccc(Cl)c(Cl)c3)cc2nc1OC	> 80 µM	> 100 µM	> 75 µM	> 75 µM	> 75 µM	48 µM	> 75 µM	> 48 µM	> 100 µM	80 µM	> 75 µM	–	> 75 µM	> 80 µM	75 µM	–
COc1nc2ccc(CSc3ccc4ccccc4c3)cc2nc1OC	> 100 µM	> 100 µM	> 100 µM	> 100 µM	> 100 µM	> 100 µM	> 100 µM	36 µM	> 100 µM	> 100 µM	> 100 µM	–	> 100 µM	> 100 µM	> 100 µM	selectivity ratio [21]: 2.7
COc1nc2ccc(CSc3ccccn3)cc2nc1OC	> 100 µM	> 100 µM	> 100 µM	> 100 µM	> 100 µM	28 µM	> 100 µM	> 28 µM	> 100 µM	> 100 µM	> 100 µM	–	> 100 µM	> 100 µM	> 100 µM	–
CCOC(=O)CC[C@H](NC(=O)c1ccc(SCc2ccc3nc(OC)c(OC)nc3c2)nc1)C(=O)OCC	> 85 µM	10 µM	> 100 µM	> 100 µM	> 100 µM	19 µM	56 µM	> 19 µM	> 100 µM	85 µM	> 100 µM	> 1.7	> 100 µM	> 85 µM	> 100 µM	selectivity ratio [22]: > 10
C[C@@]1(O)[C@H](O)[C@@H](CO)O[C@H]1n1cnc2c(=O)[nH]c(N)nc21 [2'-B-METHYL-GUANOSINE]	1.9 µM	1.1 µM	–	–	–	–	–	–	> 100 µM	> 100 µM	–	–	–	1.9 µM	–	–
CCOC(=O)CC[C@H](NC(=O)c1ccccc1SCc1ccc2nc(OC)c(OC)nc2c1)C(=O)OCC	> 100 µM	> 100 µM	> 100 µM	> 100 µM	> 100 µM	60 µM	> 100 µM	> 60 µM	> 100 µM	> 100 µM	> 100 µM	–	> 100 µM	> 100 µM	> 100 µM	–

— ChEMBL document CHEMBL4145483, “Quinoxaline derivatives as new inhibitors of coxsackievirus B5” (Eur J Med Chem, 2018)
